Key:
[1] = system: Rattus norvegicus; test: Toxicity in Sprague-Dawley rat assessed as increase in body weight at 200 mg/kg, po after 7 days relative to control; type: organism-based; set-up: dose 200 mg/kg, route oral; conditions: in vivo, 168 h
[2] = system: Rattus norvegicus; test: Toxicity in 216 days old Sprague-Dawley rat assessed as increase in serum triglyceride level at 200 mg/kg, po administered with diet after 7 days relative to control; type: organism-based; set-up: dose 200 mg/kg, route oral; conditions: in vivo, 168 h
[3] = Antitumor activity against Sprague-Dawley rat mammary tumor cells assessed as increase in apoptotic index at 200 mg/kg, po after 7 days by TUNEL assay relative to control; type: functional
In short: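 Female Sprague Dawley rats with N-methyl-nitrosourea-induced mammary cancers (about 200 mm²) were given the retinoid in Teklad diet for 7 days. BrdU was injected 2 h before CO₂ euthanasia. Cancers were excised and fixed in 10% formalin. Each index is the ratio of treated to vehicle-fed animals.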

[4] = system: Rattus norvegicus; test: Toxicity in Sprague-Dawley rat assessed as liver weight measured per 100 g of body weight at 200 mg/kg, po after 7 days (reference value: 3.3 g); type: organism-based; set-up: dose 200 mg/kg, route oral; conditions: in vivo, 168 h
[5] = system: Rattus norvegicus; test: Toxicity in 50 days old Sprague-Dawley rat assessed as increase in serum triglyceride level at 200 mg/kg, po administered with diet after 7 days relative to control; type: organism-based; set-up: dose 200 mg/kg, route oral; conditions: in vivo, 168 h

| SMILES | Activity [1] [%] | Activity [2] [%] | Activity [3] [%] | Activity [4] [g] | Activity [5] [%] |
| --- | --- | --- | --- | --- | --- |
| CC(=C/C=C/C(C)=C/C(=O)O)/C=C1\CC[C@H](C)c2ccccc21 | 3 | 175 | 300 | 3.8 | – |
| C=C(c1ccc(C(=O)O)cc1)c1cc2c(cc1C)C(C)(C)CCC2(C)C [BEXAROTENE] | 3 | – | – | – | – |
| CC(=C/C=C/C(C)=C/C(=O)O)/C=C1\CCC(C)c2ccccc21 (racemic) | 3 | 370 | 300 | – | 566 |
| CC1=C(/C=C/C(C)=C\C=C\C(C)=C\C(=O)O)C(C)(C)CCC1 [ALITRETINOIN] | 3 | – | – | – | – |
| CC(=C/C=C/C(C)=C/C(=O)O)/C=C1\CC[C@@H](C)c2ccccc21 | 3 | – | 150 | 4.2 | – |
| CC(=C/C=C/C(C)=C/C(=O)O)/C=C1\CCCc2ccccc21 [UAB-30] | 3 | – | 33 | – | – |

Reference: ChEMBL document CHEMBL3098106 (Bioorg Med Chem, 2014)
